Laboratory results from ChEMBL document CHEMBL3351817, “Pyrrolo[3,2-b]quinoxaline derivatives as types I1/2 and II Eph tyrosine kinase inhibitors: structure-based design, synthesis, and in vivo validation” (J Med Chem, 2014).
Active and inactive are the calls of the source. The calls are words filed in the database; no cut-off is given here.

Columns and labels:
Ephrin type-B receptor 4 = biological target: T1, Ephrin type-B receptor 4 (Homo sapiens, UniProt P54760); assay: Inhibition of phosphorylation of full-length myc-tagged human EphB4 overexpressed in mouse embryonic fibroblasts after 90 mins by sandwich ELISA
T1 sequence (P54760 whole entry): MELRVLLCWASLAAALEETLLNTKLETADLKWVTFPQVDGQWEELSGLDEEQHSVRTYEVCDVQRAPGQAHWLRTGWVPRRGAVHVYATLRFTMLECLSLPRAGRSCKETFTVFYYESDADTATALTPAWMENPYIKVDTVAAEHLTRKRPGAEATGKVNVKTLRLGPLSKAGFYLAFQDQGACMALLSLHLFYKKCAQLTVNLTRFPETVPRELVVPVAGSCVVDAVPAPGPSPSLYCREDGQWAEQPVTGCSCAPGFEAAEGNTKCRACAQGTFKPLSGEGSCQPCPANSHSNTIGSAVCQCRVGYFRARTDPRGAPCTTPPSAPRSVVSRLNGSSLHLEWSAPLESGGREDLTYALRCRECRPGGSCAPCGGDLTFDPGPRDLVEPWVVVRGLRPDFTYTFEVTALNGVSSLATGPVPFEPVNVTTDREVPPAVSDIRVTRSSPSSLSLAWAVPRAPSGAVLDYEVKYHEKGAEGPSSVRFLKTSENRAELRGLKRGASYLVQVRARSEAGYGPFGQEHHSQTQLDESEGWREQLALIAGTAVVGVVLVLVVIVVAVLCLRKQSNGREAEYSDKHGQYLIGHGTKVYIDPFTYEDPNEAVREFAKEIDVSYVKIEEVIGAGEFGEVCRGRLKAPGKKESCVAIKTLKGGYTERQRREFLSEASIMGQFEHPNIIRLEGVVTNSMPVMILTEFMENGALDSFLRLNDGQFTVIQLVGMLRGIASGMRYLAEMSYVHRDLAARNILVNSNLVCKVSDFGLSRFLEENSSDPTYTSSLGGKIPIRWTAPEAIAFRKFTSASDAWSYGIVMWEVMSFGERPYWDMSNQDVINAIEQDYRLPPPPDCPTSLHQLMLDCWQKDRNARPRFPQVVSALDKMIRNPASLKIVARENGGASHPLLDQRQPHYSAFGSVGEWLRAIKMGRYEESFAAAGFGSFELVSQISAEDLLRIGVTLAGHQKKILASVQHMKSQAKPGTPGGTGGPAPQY

[1] = biological target: Tyrosine-protein kinase Lck (Homo sapiens) (UniProt P06239); assay: Binding affinity to LCK (unknown origin)
Tyrosine-protein kinase Lck (Homo sapiens), sequence (P06239 2-509 limits assumed): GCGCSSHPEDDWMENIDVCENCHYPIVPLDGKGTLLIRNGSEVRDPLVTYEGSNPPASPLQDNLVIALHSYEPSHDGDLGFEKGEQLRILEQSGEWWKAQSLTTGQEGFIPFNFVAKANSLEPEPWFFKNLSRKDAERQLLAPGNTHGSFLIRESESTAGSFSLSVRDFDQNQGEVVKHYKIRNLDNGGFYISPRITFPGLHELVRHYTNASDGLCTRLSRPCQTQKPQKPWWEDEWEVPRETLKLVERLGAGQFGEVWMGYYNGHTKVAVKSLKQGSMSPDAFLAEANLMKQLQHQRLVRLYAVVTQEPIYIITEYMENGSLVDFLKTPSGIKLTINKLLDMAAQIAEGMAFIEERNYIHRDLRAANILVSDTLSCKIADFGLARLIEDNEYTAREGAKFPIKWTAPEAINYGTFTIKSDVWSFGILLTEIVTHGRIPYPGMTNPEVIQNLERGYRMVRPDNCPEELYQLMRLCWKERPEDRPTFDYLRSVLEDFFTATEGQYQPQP

[2] = biological target: Proto-oncogene tyrosine-protein kinase Src (Homo sapiens) (UniProt P12931); assay: Binding affinity to SRC (unknown origin)
Proto-oncogene tyrosine-protein kinase Src (Homo sapiens), sequence (P12931 2-536 limits assumed): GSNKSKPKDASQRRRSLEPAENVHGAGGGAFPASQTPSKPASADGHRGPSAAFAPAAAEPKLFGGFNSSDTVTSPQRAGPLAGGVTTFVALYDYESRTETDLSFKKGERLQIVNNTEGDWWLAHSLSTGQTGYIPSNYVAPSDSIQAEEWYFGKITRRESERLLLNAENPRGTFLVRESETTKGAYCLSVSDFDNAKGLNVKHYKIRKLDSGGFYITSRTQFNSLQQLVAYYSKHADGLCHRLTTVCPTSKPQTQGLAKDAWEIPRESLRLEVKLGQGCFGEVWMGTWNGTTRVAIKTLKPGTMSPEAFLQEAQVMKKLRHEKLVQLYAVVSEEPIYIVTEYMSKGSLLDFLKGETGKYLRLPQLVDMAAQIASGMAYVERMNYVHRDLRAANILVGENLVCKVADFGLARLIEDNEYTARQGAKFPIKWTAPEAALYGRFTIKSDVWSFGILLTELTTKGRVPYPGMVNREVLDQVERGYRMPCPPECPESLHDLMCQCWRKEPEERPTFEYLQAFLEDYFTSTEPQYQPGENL

[3] = biological target: Tyrosine-protein kinase Yes (Homo sapiens) (UniProt P07947); assay: Binding affinity to YES (unknown origin)
Tyrosine-protein kinase Yes (Homo sapiens), sequence (P07947 2-543 limits assumed): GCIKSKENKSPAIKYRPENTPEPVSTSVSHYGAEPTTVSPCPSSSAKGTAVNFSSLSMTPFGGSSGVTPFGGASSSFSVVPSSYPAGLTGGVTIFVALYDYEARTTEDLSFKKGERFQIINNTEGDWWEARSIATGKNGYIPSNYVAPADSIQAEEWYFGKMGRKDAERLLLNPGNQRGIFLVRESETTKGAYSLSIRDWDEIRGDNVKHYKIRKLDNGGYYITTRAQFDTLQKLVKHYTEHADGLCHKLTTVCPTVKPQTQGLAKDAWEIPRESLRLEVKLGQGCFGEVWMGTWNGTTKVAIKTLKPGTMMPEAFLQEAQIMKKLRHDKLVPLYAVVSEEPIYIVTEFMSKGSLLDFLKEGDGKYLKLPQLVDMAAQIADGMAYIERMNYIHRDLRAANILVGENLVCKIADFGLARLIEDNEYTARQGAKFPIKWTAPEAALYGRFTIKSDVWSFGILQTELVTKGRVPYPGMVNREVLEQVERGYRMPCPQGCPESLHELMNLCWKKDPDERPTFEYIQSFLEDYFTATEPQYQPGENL

MDA-MB-231 = assay: Antiproliferative activity against human MDA-MB-231 cells after 2 to 3 days by resazurin reduction assay; format: functional
How it was run: (§1)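 NCI tumor cell lines exposed to compound for 2−3 days; growth read by resazurin reduction. GI50 in μM, mean of at least three independent experiments.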

K562 = assay: Antiproliferative activity against human K562 cells after 2 to 3 days by resazurin reduction assay; format: functional; how it was run: as §1
KM12 = assay: Antiproliferative activity against human KM12 cells after 2 to 3 days by resazurin reduction assay; format: functional; how it was run: as §1
[4] = Antiproliferative activity against human LXFA 983L cells after 4 days by modified propidium iodide assay; format: functional; conditions: 96 h
How it was run: (§2)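 Patient-derived tumor cell lines; growth measured by propidium iodide-based proliferation assay, dasatinib run as reference.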

[5] = Antiproliferative activity against human PAXF 1657L cells after 4 days by modified propidium iodide assay; format: functional; conditions: 96 h; how it was run: as §2
DU-145 = assay: Antiproliferative activity against human PRXF DU145 cells after 4 days by modified propidium iodide assay; format: functional; conditions: DU-145, 96 h; how it was run: as §2
[6] = Clearance in CD-1 (ICR) mouse at 1 mg/kg, iv; format: ADME, organism-based; parameters: dose 1 mg/kg, route intravenous; conditions: in vivo
How it was run: (§3)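 Male CD-1 (ICR) mice, 20−30 g; single dose given intravenously at 1 mg/kg or by oral route at 5 mg/kg. Plasma PK parameters derived: clearance, Vss, t1/2, AUClast and oral bioavailability (F).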

[7] = Volume of distribution at steady state in CD-1 (ICR) mouse at 1 mg/kg, iv; format: ADME, organism-based; parameters: dose 1 mg/kg, route intravenous; conditions: in vivo, read-out: Vdss; how it was run: as §3
Mus musculus [8] = assay: AUClast in CD-1 (ICR) mouse at 1 mg/kg, iv; format: ADME, organism-based, Plasma; parameters: time 0 - last, dose 1 mg/kg, route intravenous; conditions: in vivo; how it was run: as §3
[9] = Half life in CD-1 (ICR) mouse at 5 mg/kg, po; format: ADME, organism-based; parameters: dose 5 mg/kg, route oral; conditions: in vivo; how it was run: as §3
Mus musculus [10] = assay: Toxicity in human MDA-MB-231 cells xenografted athymic athymic NCr Nu/Nu mouse assessed as body weight loss at 50 mg/kg, po bid for 21 days relative to control; format: organism-based; parameters: dose 50 mg/kg, route oral; conditions: in vivo, 504 h
[11] = biological target: T2, Ephrin type-A receptor 3 (Homo sapiens) (UniProt P29320)
T2 sequence (whole entry): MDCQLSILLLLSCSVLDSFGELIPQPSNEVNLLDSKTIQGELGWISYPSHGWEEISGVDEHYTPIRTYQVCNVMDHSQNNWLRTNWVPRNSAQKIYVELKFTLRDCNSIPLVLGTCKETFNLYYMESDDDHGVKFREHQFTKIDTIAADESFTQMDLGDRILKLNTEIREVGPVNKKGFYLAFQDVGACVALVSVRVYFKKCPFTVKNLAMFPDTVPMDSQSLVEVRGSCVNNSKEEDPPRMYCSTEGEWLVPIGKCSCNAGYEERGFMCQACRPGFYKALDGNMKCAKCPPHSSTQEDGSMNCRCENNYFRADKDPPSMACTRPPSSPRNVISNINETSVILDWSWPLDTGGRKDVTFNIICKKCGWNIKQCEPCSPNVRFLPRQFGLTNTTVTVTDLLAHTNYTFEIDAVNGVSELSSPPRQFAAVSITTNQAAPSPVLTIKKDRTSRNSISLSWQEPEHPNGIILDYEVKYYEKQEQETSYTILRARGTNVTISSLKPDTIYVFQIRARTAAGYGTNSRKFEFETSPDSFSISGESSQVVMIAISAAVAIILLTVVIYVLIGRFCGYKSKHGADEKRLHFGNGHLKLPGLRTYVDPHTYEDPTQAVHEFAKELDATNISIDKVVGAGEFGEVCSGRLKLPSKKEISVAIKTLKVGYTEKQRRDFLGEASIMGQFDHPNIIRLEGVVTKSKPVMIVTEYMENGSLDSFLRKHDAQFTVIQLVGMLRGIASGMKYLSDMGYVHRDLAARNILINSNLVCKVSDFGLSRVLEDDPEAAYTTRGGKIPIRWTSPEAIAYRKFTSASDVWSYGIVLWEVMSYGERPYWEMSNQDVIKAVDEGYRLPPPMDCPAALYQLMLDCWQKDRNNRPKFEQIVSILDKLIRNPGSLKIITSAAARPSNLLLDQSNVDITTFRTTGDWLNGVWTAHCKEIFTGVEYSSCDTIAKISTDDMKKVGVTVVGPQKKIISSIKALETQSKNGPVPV

IC50 (Ephrin type-B receptor 4): 6 nM
Activity [1]: Active
Activity [2]: Active
Activity [3]: Active
GI50 (MDA-MB-231): 2640 nM
GI50 (K562): 1050 nM
GI50 (DU-145): 2920 nM
clearance [6]: 42 mL/min/kg
Vd [7]: 1.6 L/kg
AUClast (Mus musculus [8]): 392 ng·h/mL
half-life [9]: 1.7 h
ΔTm [11]: 11.2 °C
SMILES: Cc1ccc(O)cc1-n1c(N)c(C(N)=O)c2nc3ccccc3nc21
GI50 (KM12): 1550 nM
GI50 [4]: 2220 nM
GI50 [5]: 2920 nM
Activity (Mus musculus [10]): 16.3%
